Screening results deposited in PubChem BioAssay by several laboratories.
JMJD2C inh: inhibitors of GASC-1 histone demethylase, primary screen, biochemical, fluorescence, DELFIA europium | GST-JMJD2C(1-420) H3K9me3 demethylation | inhibition, % at 2.35 µM | 330,000 compounds, 0.069% hits;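 active = more than half of a compound's replicate wells show inhibition beyond 50%, single wells judged on their own value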;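 also: signal counts dimethyl H3K9 product captured on neutravidin plate; 0% = median of DMSO wells and 100% = 0.3 times that DMSO median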
Jurkat NFkB inh: inhibitors of induced NF-kB luciferase reporter, primary screen, TCR NF-kB activation inhibitor project, cell-based, luminescence, uHTS; Jurkat, PMA/ionomycin-induced NF-kB luciferase reporter; inhibition, % at 4 µM; 330,000 compounds, 0.53% hits; AID 435003, 2010; in the data active = inhibition above about 50%
GalR3 antagonist: GalR3 antagonists in HEK293 cells, primary screen, cell-based, fluorescence readout. Galanin receptor type 3 (Homo sapiens), O60755. HEK293 GalR3-CNG cAMP membrane potential fluorescence; galR3 body fused to GalR1 C-terminus. inhibition, % at 3 µM. 360,000 compounds, 0.44% hits. AID 651719, 2012;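 active = inhibition above the screen-wide average plus 3 SD, cut at about 13% in these data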;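 also: forskolin and galanin both at EC90 stimulate the cells; cAMP rise reported by CNG channel membrane potential dye signal; 0% = forskolin plus galanin with DMSO and 100% = forskolin alone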
Target sequence (O60755 1-299 limits assumed): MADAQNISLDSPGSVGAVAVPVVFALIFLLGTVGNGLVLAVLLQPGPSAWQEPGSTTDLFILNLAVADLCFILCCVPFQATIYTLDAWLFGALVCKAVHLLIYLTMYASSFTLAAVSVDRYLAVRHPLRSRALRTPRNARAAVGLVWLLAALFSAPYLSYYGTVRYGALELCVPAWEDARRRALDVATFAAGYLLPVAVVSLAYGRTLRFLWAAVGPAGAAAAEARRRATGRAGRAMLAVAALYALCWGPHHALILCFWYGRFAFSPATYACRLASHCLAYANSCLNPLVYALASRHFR
NR2E3 ag-1: inhibitors of NR2E3-RetCOR corepressor binding, primary screen, NR2E3 agonist project, biochemical, TR-FRET, GST-NR2E3, biotin-RetCOR | 1536-well | 320,000 compounds, 0.12% hits | inhibition of corepressor binding, % at 4.78 µM;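 active = percent inhibition above the cutoff of mean plus 3 SD of all tested compounds, set per screening campaign, cut at about 20% in these data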;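 also: 0% = DMSO wells and 100% = biotin wells as full block of FRET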
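Material: NR2E3–RetCOR corepressor complex / Incubation: Compound–protein incubation for 5 h at 4 °C / Dosing: compound at 4.8 µM, single dose / Detection: time-resolved FRET / Benchmarks: high control biotin, low control 0.6% DMSO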
NR2E3 ag-2: NR2E3 agonists in two-hybrid cells, primary screen, cell-based, luminescence, CHO-S, Gal4-NCOR/VP16-NR2E3; inhibition of corepressor binding, % at 3.98 µM; luciferase; 360,000 compounds, 0.35% hits; Photoreceptor-specific nuclear receptor (Homo sapiens), Q9Y5X4;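 active = inhibition above the mean of all tested compounds plus 3 SD, cut at about 70% in these data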;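 also: 0% = DMSO with NR2E3 transfected cells and 100% = cells lacking NR2E3 construct; higher means lower luciferase signal from less NR2E3 corepressor binding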
697 NFkB inh: inhibitors of PMA/ionomycin-induced NF-kB reporter, 697 cells, primary screen, B-cell NF-kB inhibitor project, cell-based, luminescence, uHTS; 330,000 compounds, 0.33% hits; 697 B-cell NF-kB luciferase reporter, 16 h; inhibition, % at 4 µM; AID 435022, 2010; in the data active = inhibition above about 35%
697 NFkB conf: PMA/ionomycin-induced NF-kB reporter inhibitors, 697 retest, confirmation, B-cell NF-kB inhibitor project, cell-based, luminescence, single concentration. shares compounds with 697 NFkB inh. inhibition, % at 4 µM. 2,000 compounds, 35% hits. 697 B-cell NF-kB luciferase, 16 h; in the data active = inhibition mostly above about 28%, no sharp cut-off; inactive = mostly below about 22%
* = called active by the depositor; i = inactive; . = not tested or not shown. Shown are actives, neighbours in structure and some others; about 1.5% of the full set was active somewhere.

SMILES	JMJD2C inh	Jurkat NFkB inh	GalR3 antagonist	NR2E3 ag-1	NR2E3 ag-2	697 NFkB inh	697 NFkB conf
Cc1cc(C)nc(NC2=NCC(=O)N2c2ccc(F)c(Cl)c2)n1	9.3	10.2	-5.3	0.1	-33.0	39.8*	15.6
Cn1c(=O)[nH]c(=O)c2c1nc(N1CCOCC1)n2CCc1ccccc1	30.8	-24.3	-2.2	3.0	-14.6	47.1*	6.8
Cc1c(C2(O)CCCCC2)[nH]c2ccc(C(F)(F)F)cc12	-9.9	-56.8	-3.8	.	-2.8	-357.2	-175.1
CCn1c(NC(=O)Nc2cccc(C)c2C)cc2sccc21	3.4	-0.1	-0.6	-0.5	-7.8	-6.2	.
COc1ccc(N2CCN(C(=O)c3ccc(CS(=O)Cc4ccc(Cl)cc4)o3)CC2)cc1 (configuration not stated)	-0.7	4.4	5.1	1.9	3.9	-5.3	.
COC(=O)c1cc(C(=O)c2ccc(Cl)cc2)n2c(=O)/c(=C\N(C)C)sc12	-12.3	7.6	-6.3	2.2	-14.6	41.3*	10.7
COC(=O)c1nn(C)c(=O)[nH]c1=O	.	.	1.6	.	-21.9	.	.
Cc1ccc(NC(=O)Cn2c(O)c(N=NC(N)=O)c3ccccc32)cc1	18.4	14.5	-3.2	-2.1	6.0	-1.0	.
COc1ccc(C(=O)Nc2ccccc2C(=O)N/N=C/c2cccc3ccccc23)cc1	3.9	-49.6	-1.2	3.2	-41.1	-350.7	-186.5
CN(C)C(=O)CCc1ccc2c3c([nH]c2c1)[C@]1(CCc2ccccc2)[C@@H](C(=O)N2CCCCC2)C[C@H](CC(=O)NCc2ccco2)C(=O)N1CC3	.	.	-4.4	.	-12.9	39.1*	23.9
CC(CN1CCCCC1)NC(=O)c1scnc1-c1ccccc1 (configuration not stated)	.	.	-5.0	.	-9.5	.	.
O=C(CSc1nnc(CNC(=O)c2c(F)cccc2F)o1)NCCc1ccccc1	19.6	0.1	-4.1	-0.9	22.9	28.1	.
N#Cc1ccccc1COc1ccc(/C=C/C(=O)O)cc1	5.1	13.7	-3.7	-0.6	-11.6	38.5*	38.4*
COc1cc(/C=C2/CCc3ccccc3C2=O)cc(OC)c1OC	-8.9	-10.2	-9.6	-2.1	-3.3	-51.7	.
Nc1ccc(-c2ncc(-c3ccccc3)o2)cc1	.	-123.6	-11.0	8.5	32.3	39.9*	-6.3
COc1ccc2nc(Nc3ccc4c(c3)OCO4)sc2c1	-9.4	-77.5	-1.3	0.4	-120.6	-126.2	.
Cc1ccc2c(c1)COc1c3ccc(C(=O)NCCO)cc3nn1-2	-1.6	-74.3	-4.6	-0.2	-131.6	-252.1	-319.8
Cc1ccc(-c2nn3c(C)nnc3c3ccccc23)cc1S(=O)(=O)NC(C)(C)CO	5.2	-0.9	-0.6	0.8	-8.8	35.6*	61.5*
CCCC#Cc1ccc2c(c1)O[C@H](CN(C)S(=O)(=O)c1cccc(OC)c1)[C@H](C)CN([C@H](C)CO)S2(=O)=O	.	.	-5.5	.	-27.8	.	.
O=C1N/C(=C\c2nc3ccccc3s2)c2ccccc21	-1.5	-106.8	.	-1.0	.	-322.3	-453.1
COc1ccc(NC(=O)C2CCCN2C(=O)OCc2ccccc2)c(OC)c1 (configuration not stated)	-1.9	-11.7	-0.5	-3.6	-12.3	35.8*	17.6
Cc1ccc(S(=O)(=O)Nc2ccc3c(c2)n(C)c(=O)n3C)cc1	1.3	-9.9	-5.3	1.2	33.0	46.6*	28.6*
CCOC(=O)c1cc(CC)sc1N1C(=O)CC(Sc2ncccc2C(=O)O)C1=O (configuration not stated)	9.2	-13.2	-2.9	4.5	-3.1	46.3*	3.6
O=C1CN(C(=O)COc2ccccc2)CCN1	4.9	0.3	2.6	2.0	12.6	14.6	.
N=c1c2c(n(Cc3ccc(F)cc3)c3c1CCC3)CCCC2	-7.3	13.2	-1.1	2.2	-10.2	6.1	.
SMILES	JMJD2C inh	Jurkat NFkB inh	GalR3 antagonist	NR2E3 ag-1	NR2E3 ag-2	697 NFkB inh	697 NFkB conf
Cc1cc(C)c(-c2csc(NC(=O)c3n[nH]c(=O)c4ccccc34)n2)c(C)c1	-0.8	-13.7	0.9	-0.3	-3.6	-333.0	-227.4
O=C(c1cccc(S(=O)(=O)N2CCc3ccccc32)c1)N1CCN(c2ccccn2)CC1	-0.5	-60.0	-8.6	-1.8	8.1	i	i
Cn1ncnc1SCc1cn2cccnc2n1	6.8	-1.9	1.9	0.3	-5.7	6.3	.
CCC(C)N1C(=O)/C(=C/c2c(NCCCOC(C)C)nc3c(C)cccn3c2=O)SC1=S (configuration not stated)	.	13.2	-1.7	2.5	-17.1	38.3*	33.9*
O=C1NC(=O)C2(CCCCCCC2)N1	.	.	2.2	.	-19.2	.	.
CCCCCC/C=C/c1ccc(OC)c([C@H]2[C@H]3C=CC[C@@H](C)[C@@H]3C(=O)N2Cc2ccccc2)c1	2.5	8.6	-3.0	-1.3	12.2	68.0*	27.9*
Cc1nc2cc(-c3ccc(Cl)cc3)nn2c(C)c1CCC(=O)NCc1ccco1	-3.5	16.6	8.6	4.4	-18.2	43.4*	31.3*
Cc1ccc2c(c1)COc1c3ccc(C(=O)NC(C)C)cc3nn1-2	0.3	-120.4	-1.0	1.1	-114.8	-320.4	-313.4
Cn1c(-c2ccccc2)cc2onc(-c3ccccc3)c2c1=O	3.0	-65.6	-1.5	0.4	-59.9	-325.0	-359.6
CCOC(=O)[C@H]1[C@H]2COc3ccccc3[C@@H]2N2C(=O)c3ccc(C)cc3NC(=O)[C@@]12C	1.6	11.3	-4.0	-2.4	25.3	36.1*	18.5
CC(C)(C)C(=O)Nc1cccc(-c2cc(-c3c(Cl)cccc3Cl)no2)c1	-25.2	-5.0	-5.0	-3.4	-29.9	-16.2	.
COc1ccc(-c2ccc(OC)c([C@H]3[C@H]4C=CC[C@@H](C)[C@@H]4C(=O)N3Cc3ccccc3)c2)cc1	-2.8	13.2	-3.1	-0.3	0.1	54.4*	39.3*
Cc1ccc2nc(SCc3nnc(-c4ccccc4Br)o3)[nH]c2c1	8.5	5.7	1.0	2.2	-17.6	-12.5	.
